This is a sample that favours compounds with a hit; in the whole collection about 1.8% have one here.
GRK2 aptamer HTS = compounds blocking aptamer binding on GRK2 – biochemical, human GRK2, bead flow cytometry, HTS, primary screen | inhibition of aptamer binding, % at 10 µM | FAM-aptamer displacement from GRK2 | 330,000 tested, 0.59% active;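 active means inhibition of aptamer binding above 40%, roughly 3 SD of noise, on plates passing a quality check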;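 further: median bead fluorescence of bound FAM aptamer so fluorescent compounds give negative values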
Target sequence (P25098 whole entry, looked up): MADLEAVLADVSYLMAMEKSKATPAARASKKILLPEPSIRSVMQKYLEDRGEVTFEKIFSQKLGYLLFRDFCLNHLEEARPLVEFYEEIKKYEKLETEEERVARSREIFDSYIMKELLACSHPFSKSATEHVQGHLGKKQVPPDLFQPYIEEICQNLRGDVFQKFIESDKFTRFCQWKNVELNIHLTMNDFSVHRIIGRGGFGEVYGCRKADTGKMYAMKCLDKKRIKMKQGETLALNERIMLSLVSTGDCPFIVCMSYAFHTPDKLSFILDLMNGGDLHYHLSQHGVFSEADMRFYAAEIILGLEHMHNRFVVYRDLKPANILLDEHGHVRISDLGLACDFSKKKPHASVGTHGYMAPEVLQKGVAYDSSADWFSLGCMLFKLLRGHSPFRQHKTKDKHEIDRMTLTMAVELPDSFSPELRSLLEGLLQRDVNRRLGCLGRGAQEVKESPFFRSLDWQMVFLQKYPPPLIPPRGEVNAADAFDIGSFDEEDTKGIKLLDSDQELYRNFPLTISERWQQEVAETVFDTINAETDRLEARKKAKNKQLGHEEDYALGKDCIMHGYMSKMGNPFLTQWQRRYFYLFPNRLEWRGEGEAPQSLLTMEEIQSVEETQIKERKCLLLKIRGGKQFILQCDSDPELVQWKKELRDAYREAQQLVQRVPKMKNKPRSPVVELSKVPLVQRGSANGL
ARNT-TACC3 inh = disruptors of ARNT/TACC3 protein interaction, primary screen, biochemical, AlphaScreen, single concentration; AlphaScreen His-ARNT PAS-B/GST-TACC3 binding, luminescence; TACC3 fragment carries E629A point mutation; inhibition, % at 9.99 µM; 390,000 tested, 0.66% active; AID 623870, 2012;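 active means mean inhibition of replicates at least 50% and at least half of replicates each reaching 50%; inconclusive means half or more replicates reach 50% but mean below 50%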;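 further: 0% = complete ARNT plus TACC3 wells and 100% = ARNT alone without TACC3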
CAL PDZ FP-1 = CAL PDZ peptide-binding inhibitors, primary screen, biochemical, fluorescence polarization, Cer-tagged CAL PDZ, HTS; Golgi-associated PDZ and coiled-coil motif-containing protein (Homo sapiens), Q9HD26; purified CAL PDZ, TMR-peptide fluorescence polarization, 1 h; inhibition, % at 20 µM; 330,000 tested, 0.02% active; AID 504414, 2011;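 active means highest replicate inhibition of at least 40%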;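 further: plate controls were DMSO neutral control wells for no effect and unlabeled competitor peptide control wells for full effect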
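Material: tagged CAL PDZ protein CerCALP, purified; buffer or medium: sodium phosphate/NaCl buffer pH 7.4 with TCEP, IgG, Thesit; also added: fluorescent TMR peptide probe; schedule: 1 h incubation at room temperature before polarization reading; technique: fluorescence polarization from S- and P-plane intensities, G-factor corrected; control set: unlabelled peptide and DMSO controls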
DDE Tn7 FP inh = inhibitors of Tn7 peptide binding to fibrin DD(E), primary screen, biochemical, fluorescence polarization, human fibrin, Tn7 probe | FP displacement of FITC-Tn7 peptide from fibrin DD(E); 0% = median of compound wells per plate | AID 720508, 2013 | 370,000 tested, 0.13% active | Fibrinogen beta chain (Homo sapiens), P02675 | inhibition, % at 8.3 µM;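 active means inhibition above the mean of compounds falling within the control limits plus 3 SD of them, cut at about 14% in these data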;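 further: 0% = plate median of compound wells and 100% = 10 µM Aha-Tn7 peptide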
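system = human fibrin DD(E) protein | quantity = DD(E) 2 µM final | medium = Tris/NaCl/CaCl2 buffer, pH 7.8 | also added = labelled Tn7 tracer, 0.1 µM | compound dosing = single point at 8.3 µM | timing = compound with protein 10 min, then 3 h after probe, room temperature | signal = FP measurement | benchmarks = Aha-Tn7 high control | repeats = one replicate per compound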
CAL PDZ FP-2 = untagged CAL PDZ binding inhibitors, primary screen, biochemical, fluorescence polarization, HTS | inhibition, % at 24.9 µM | purified CAL PDZ, TMR-peptide fluorescence polarization, 1 h | 300,000 tested, 0.92% active | Golgi-associated PDZ and coiled-coil motif-containing protein (Homo sapiens), Q9HD26;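 active means mean inhibition of at least 30% with at least half of replicates also reaching 30%; inconclusive means no clear call, values can overlap the other calls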;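 further: 0% = DMSO neutral control and 100% = excess unlabeled competitor peptide PRC23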
Tn6 DDE FP = inhibitors of Tn6 peptide binding to fibrin DD(E), primary screen, biochemical, fluorescence polarization, human fibrin, Tn6 probe. Fibrin DD(E) TRITC-Tn6 fluorescence polarization displacement. Fibrinogen beta chain (Homo sapiens), P02675. 370,000 tested, 0.21% active. AID 720509, 2013. inhibition, % at 8.3 µM;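 active means inhibition above a per-campaign cutoff: mean of compounds within control limits plus 3 SD, cut at about 15% in these data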;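 further: 0% = median of all compound wells on the plate and 100% = blocking peptide control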
GRK2 CP1 = GRK2 aptamer-displacing inhibitors, retest, confirmation, biochemical, cherry pick 1, bead flow cytometry; shares compounds with GRK2 aptamer HTS; AID 504451, 2011; 2,000 tested, 4% active; bead-bound GRK2, FAM-aptamer displacement; aptamer displacement, % at 10 µM;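 active means aptamer displacement above 40%, near three times the noise of non-fluorescent compounds, on plates passing quality checks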;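 further: negative values mostly reflect intrinsic compound fluorescence rather than true enhancement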
FAM quench CP1 = counter-screen for GRK2 aptamer inhibitors: fluorescent aptamer quenchers; 2,000 tested, under 10 active; shares compounds with GRK2 aptamer HTS; Carboxyfluorescein RNA aptamer on beads, flow cytometry quenching; active compounds read low; fluorescence response (% of DMSO), % at 10 µM;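 active means compounds that quench the bead-bound fluorescent RNA probe, cutting fluorescence to under half of the solvent control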;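 further: counterscreen run without GRK2 so only probe quenching by compound is measured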
GRK2 confirm 2 = GRK2 aptamer-displacing inhibitors, hit retest, confirmation, biochemical, cherry pick 2, bead flow cytometry. shares compounds with GRK2 aptamer HTS. bead-bound GRK2, FAM-aptamer displacement. inhibition of aptamer binding, % at 10 µM. 360 tested, under 10 active. AID 504782, 2011;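 active means inhibition of aptamer binding above 40%, about triple the noise seen with nonglowing compounds, on plates passing quality control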;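 further: negative values mostly come from compounds that fluoresce themselves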
FAM quench SP = aptamer fluorescence quenching in GRK2 counter-screen; AID 588494; 360 tested, under 10 active; fluorescence response vs DMSO, % at 10 µM; shares compounds with GRK2 aptamer HTS; carboxyfluorescein RNA aptamer beads, flow cytometry quenching; active compounds read low;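 active means response vs DMSO under 50%, meaning signal dropped by over half, treated as fluorescence quencher; inconclusive means no clear call, values can overlap the other calls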;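 further: labelled aptamer on streptavidin beads without GRK2 as a quench counter-screen; 100% = bead fluorescence of DMSO wells and lower means quenching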
Active calls of the source: *; ? = inconclusive; nt = no result shown.

SMILES | GRK2 aptamer HTS | ARNT-TACC3 inh | CAL PDZ FP-1 | DDE Tn7 FP inh | CAL PDZ FP-2 | Tn6 DDE FP | GRK2 confirm 2 | FAM quench SP | others
c1ccc(Nc2nc(-c3ccncc3)cs2)cc1 | 0 | -2 | 1 | -10 | -4 | -5 | nt | nt
O=[N+]([O-])c1ccc(N2CCN(c3ccc(Cl)nn3)CC2)cc1NC1CC1 | 64* | 2 | -1 | -9 | 4 | -11 | nt | nt | GRK2 CP1=-1;FAM quench CP1=99
S=C(Nc1ccccc1)N1CCN(c2ccc(N3CCOCC3)nn2)CC1 | 0 | -5 | -2 | 7 | 0 | 8 | nt | nt | GRK2 CP1=-1;FAM quench CP1=90
CC(=O)CSc1nc2cc3c(cc2cc1C#N)OCCO3 | 60* | -6 | 1 | -2 | 1 | -3 | 4 | 100
COc1ccc(S(=O)(=O)Nc2ccc3c(c2)CC(=O)N([C@@H](C)CO)C[C@@H](C)[C@H](CN(C)C(=O)NC(C)C)O3)cc1 | nt | 5 | nt | nt | nt | nt | nt | nt
CCOc1ccc(OCCNC(=O)c2oc3ccccc3c2COC)cc1 | 0 | -9 | 0 | -2 | -5 | -5 | nt | nt
CN(C)CCN(C(=O)c1ccc2ccccc2c1)c1nc2ccc(F)cc2s1 | 0 | 7 | -2 | nt | -3 | nt | nt | nt
C=C(C)CSc1nc2sc3c(c2c(=O)n1-c1ccccc1)CCN(C)C3 | 37 | 11 | -2 | -6 | -5 | -4 | nt | nt | GRK2 CP1=1;FAM quench CP1=95
C[C@H](CO)N1C[C@H](C)[C@H](CN(C)Cc2ccc(Cl)c(Cl)c2)Oc2c(NS(=O)(=O)c3ccc(Cl)cc3)cccc2C1=O | nt | 1 | nt | nt | nt | nt | nt | nt
CN(C)C(=O)c1cccc(-c2ccc3c(c2)[C@@H]2[C@@H](CCN2C(=O)c2ccncc2)[C@@H](CO)N3C)c1 | nt | -11 | nt | nt | nt | nt | nt | nt
CCn1nc(C(=O)NNC(=O)c2ccccc2)c2ccccc2c1=O | 0 | 2 | -1 | -5 | nt | -5 | nt | nt
COc1ccc(C(=O)Nc2ccc(Nc3ccccc3)cc2)cc1OC | 86* | -1 | 5 | -5 | -5 | -1 | nt | nt | GRK2 CP1=0;FAM quench CP1=101
C=CCNC(=S)NNC(=O)C(CCC(C)C)CC(C)O (stereo not drawn) | 0 | -4 | 0 | -4 | 0 | 1 | nt | nt
CCc1c(C(=O)OCc2ccccc2)[nH]c(C)c1C | 93* | 2 | -1 | 11 | -3 | 2 | nt | nt | GRK2 CP1=-2;FAM quench CP1=97
COc1ccc(CNC(=O)C2(CC(=O)NC(C)(C)C)CCCC2)cc1 | 2 | -1 | 0 | 3 | 2 | 7 | nt | nt
CCn1cc(S(=O)(=O)CC(=O)Nc2cccc(C)c2)c2ccccc21 | 3 | -2 | -1 | -3 | nt | 5 | nt | nt

Compound activity as filed in PubChem BioAssay.
